Laboratory results reported in ChEMBL document CHEMBL5370536, “Design, synthesis, and biological activity of dual monoamine oxidase A and heat shock protein 90 inhibitors, N-Methylpropargylamine-conjugated 4-isopropylresorcinol for glioblastoma” (Eur J Med Chem, 2023).
Active and inactive are the calls of the source. The rule behind the calls is not given here.

Tests used:
[1] = Antiproliferative activity against mouse GL26 cells assessed as inhibition of cell growth measured after 48 hrs by MTT assay; format: functional, cell-based; conditions: GL26, 48 h
Method in brief: (§1)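 Cells plated at 5×10³ per well 24 h before compound and grown in DMEM with 10% FBS at 37°C, 5% CO₂. After 48 h exposure, the medium was replaced with 0.5 mg/mL MTT for 3 h. Formazan was dissolved in DMSO and read at 570 nm.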

[2] = molecular target: T1, Amine oxidase [flavin-containing] A (Mus musculus, UniProt Q64133); assay: Inhibition of MAO A in mouse GL26 cells preincubated for 20 mins followed by 14C-labeled 5-hydroxytryptamine addition and measured after 20 mins by scintillation counter analysis; format: cell-based
T1 sequence (Q64133 whole entry): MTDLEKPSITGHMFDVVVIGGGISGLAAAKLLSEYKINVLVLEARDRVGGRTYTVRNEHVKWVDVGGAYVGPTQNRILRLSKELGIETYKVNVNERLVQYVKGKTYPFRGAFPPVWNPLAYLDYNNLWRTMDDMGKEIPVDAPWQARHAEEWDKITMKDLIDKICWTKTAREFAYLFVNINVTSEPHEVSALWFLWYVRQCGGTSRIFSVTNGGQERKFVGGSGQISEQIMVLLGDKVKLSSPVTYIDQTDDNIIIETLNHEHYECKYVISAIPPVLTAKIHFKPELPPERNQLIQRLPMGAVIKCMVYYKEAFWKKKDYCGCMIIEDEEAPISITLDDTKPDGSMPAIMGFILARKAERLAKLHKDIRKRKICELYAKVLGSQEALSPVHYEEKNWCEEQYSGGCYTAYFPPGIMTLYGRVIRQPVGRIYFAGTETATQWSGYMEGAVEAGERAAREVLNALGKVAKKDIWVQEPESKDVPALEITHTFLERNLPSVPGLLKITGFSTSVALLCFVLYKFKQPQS

U-251 [3] = assay: Antiproliferative activity against human Temozolomide-resistant U-251 cells assessed as inhibition of cell growth measured after 48 hrs by MTT assay; format: functional, cell-based; conditions: U-251, 48 h; method in brief: as §1
[4] = molecular target: Heat shock protein HSP 90-alpha (Homo sapiens, UniProt P07900); assay: Inhibition of human recombinant HSP90alpha preincubated for 30 mins followed by FITC-GM addition and mesured after 3 hrs by fluorescence polarization assay
A 172 = assay: Antiproliferative activity against human A-172 cells assessed as inhibition of cell growth measured after 72 hrs by CCK8 method; format: functional, cell-based; conditions: A 172, 72 h
Method in brief: (§2)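 Cell lines from ATCC or from patient surgical specimens (P1S, P3, P3R), kept in DMEM with 10% FBS and 1% penicillin/streptomycin at 37°C, 5% CO₂. P3R medium also held 50 μM TMZ. Cells were seeded at 2×10³/well 24 h before compound, then exposed 72 h.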

[5] = Antiproliferative activity against human patient-derived, TMZ-resistant and concurrent chemo-radiotherapy (CCRT)-resistant P1S cell assessed as inhibition of cell growth measured after 72 hrs by CCK8 method; format: functional, cell-based; method in brief: as §2
GL26 [6] = assay: Downregulation of IFN-gamma induced PD-L1 expression in mouse GL26 cells incubated for 24 hrs by flow cytometry analysis; format: functional, cell-based
Method in brief: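 GL26 cells at 3.6 × 10⁵ per well were treated at various concentrations with or without 10 ng/mL IFN-γ for 24 h. Cells were stained with goat anti-PD-L1 for 1 h in PBS/0.05% BSA, then FITC donkey anti-goat for 1 h, and read by flow cytometry. MFI was normalised to the secondary-antibody-only isotype control and expressed as an MFI ratio.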

U-251 [7] = assay: Downregulation of HER2 expression in human Temozolomide-resistant U-251 cells incubated for 24 hrs by Western blot analysis; format: functional, cell-based; conditions: dose 0.1-3 µM
SNB-75 = assay: Growth inhibition of human SNB-75 cells incubated for 48 hrs by SRB assay; format: functional
Method in brief: (§3)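 NCI-60 panel screen: cells seeded at 5000 to 40000 per well according to doubling time, 24 h before drug addition at various concentrations. A time-zero plate was TCA-fixed at drug addition. After 48 h drug exposure, growth was read by sulforhodamine B staining. Percent growth = [(Ti − Tz)/(C − Tz)] × 100, and GI50 is the concentration at which this equals 50.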

SF-539 = assay: Growth inhibition of human SF-539 cells incubated for 48 hrs by SRB assay; format: functional; method in brief: as §3
NCI-H460 = assay: Growth inhibition of human NCI-H460 cells incubated for 48 hrs by SRB assay; format: functional; method in brief: as §3
SF-295 = assay: Growth inhibition of human SF-295 cells incubated for 48 hrs by SRB assay; format: functional; method in brief: as §3
SNB-19 = assay: Growth inhibition of human SNB-19 cells incubated for 48 hrs by SRB assay; format: functional; method in brief: as §3
T98G = assay: Antiproliferative activity against human T98G cells assessed as inhibition of cell growth measured after 72 hrs by CCK8 method; format: functional, cell-based; method in brief: as §2
[8] = Antiproliferative activity against human patient-derived P3 cell assessed as inhibition of cell growth measured after 72 hrs by CCK8 method; format: functional, cell-based; method in brief: as §2
GL26 [9] = assay: Downregulation of HER2 expression in mouse GL26 cells incubated for 24 hrs by Western blot analysis; format: functional, cell-based; conditions: dose 0.1-3 µM
[10] = Antiproliferative activity against human U373 MG cells assessed as inhibition of cell growth measured after 72 hrs by CCK8 method; format: functional, cell-based, U-373MG ATCC; method in brief: as §2
GL26 [11] = assay: Downregulation of Akt phosphorylation expression at Ser 473 residues in mouse GL26 cells incubated for 24 hrs by Western blot analysis; format: functional, cell-based; conditions: dose 0.1-3 µM
[12] = Antiproliferative activity against human patient-derived TMZ-resistant GBM cells with MGMT negative P3R cell assessed as inhibition of cell growth measured after 72 hrs by CCK8 method; format: functional, cell-based; method in brief: as §2
U-251 [13] = assay: Growth inhibition of human U-251 cells incubated for 48 hrs by SRB assay; format: functional; method in brief: as §3
A549 = assay: Growth inhibition of human A549 cells incubated for 48 hrs by SRB assay; format: functional; method in brief: as §3
RPMI-8226 = assay: Growth inhibition of human RPMI-8226 cells incubated for 48 hrs by SRB assay; format: functional; method in brief: as §3
LN-229 = assay: Antiproliferative activity against human LN-229 cells assessed as inhibition of cell growth measured after 72 hrs by CCK8 method; format: functional, cell-based; conditions: LN-229, 72 h; method in brief: as §2
HCT-116 [14] = assay: Growth inhibition of human HCT-116 cells incubated for 48 hrs by SRB assay; format: functional; method in brief: as §3
K562 = assay: Growth inhibition of human K562 cells incubated for 48 hrs by SRB assay; format: functional; method in brief: as §3
GL26 [15] = assay: Upregulation of HSP70 expression in mouse GL26 cells incubated for 24 hrs by Western blot analysis; format: functional, cell-based; conditions: dose 0.1-3 µM
HCT-116 [16] = assay: Downregulation of PD-L1 expression in human HCT-116 cells; format: functional, cell-based
Method in brief: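 HCT116 cells at 3 × 10⁵ per well were treated at various concentrations with or without 20 ng/mL IFN-γ for 48 h. Cells were stained with mouse anti-PD-L1 for 1 h in PBS/0.05% BSA, then FITC goat anti-mouse for 1 h. Surface FITC mean fluorescence intensity was measured by flow cytometry.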

U-251 [17] = assay: Upregulation of HSP70 expression in human Temozolomide-resistant U-251 cells incubated for 24 hrs by Western blot analysis; format: functional, cell-based; conditions: dose 0.1-3 µM
SF-268 = assay: Growth inhibition of human SF-268 cells incubated for 48 hrs by SRB assay; format: functional; method in brief: as §3
NCI-H522 = assay: Growth inhibition of human NCI-H522 cells incubated for 48 hrs by SRB assay; format: functional; method in brief: as §3
U-87 MG = assay: Antiproliferative activity against human U-87 MG cells assessed as inhibition of cell growth measured after 72 hrs by CCK8 method; format: functional, cell-based, U-87MG ATCC; method in brief: as §2
U-251 [18] = assay: Downregulation of Akt phosphorylation expression at Ser 473 residues in human Temozolomide-resistant U-251 cells incubated for 24 hrs by Western blot analysis; format: functional, cell-based; conditions: dose 0.1-3 µM
[19] = Antitumor activity against mouse GL26 cells xenografted in C57BL/6J mouse model assessed as tumor growth inhibition at 25 mg/kg, ip administered daily for 3 days followed by every 3 days for 14 days by caliper method relative to control; format: functional; conditions: GL26, 336 h, time 14 day, read-out: TGI
Method in brief: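 Male C57BL/6J mice aged 8-9 weeks received 2 × 10⁵ GL26 cells subcutaneously in the lower back. From day 9 after implantation, once tumours were palpable, 25 mg/kg was given i.p. daily for 3 days and then every 3 days over 14 days. Caliper volume was length × width² ÷ 2. TGI% was taken relative to the mean tumour size of the vehicle group.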

SW-620 = assay: Growth inhibition of human SW-620 cells incubated for 48 hrs by SRB assay; format: functional; method in brief: as §3

**Q.** For `C#CCN(C)CCCOc1ccc(N(CCC)C(=O)c2cc(C(C)C)c(O)cc2O)cc1Cl`, which IC50 [1] is on record?
**A.** 8420 nM

**Q.** And the IC50 [2]?
**A.** 3860 nM

**Q.** What about the IC50 (U-251 [3]) of the same compound?
**A.** > 10000 nM

**Q.** And the IC50 [4]?
**A.** 170 nM

**Q.** Which IC50 [2] does the source give for `C#CCN(C)CCCOc1cc(N(CC)C(=O)c2cc(C(C)C)c(O)cc2O)ccc1Cl` here?
**A.** > 10000 nM

**Q.** For `C#CCN(C)CCCOc1ccc(N(CC)C(=O)c2cc(C(C)C)c(O)cc2O)cc1Cl`, which IC50 (A 172) is on record?
**A.** 890 nM

**Q.** And the IC50 [5]?
**A.** 680 nM

**Q.** What about the IC50 [1] of the same compound?
**A.** 490 nM

**Q.** And the Activity (GL26 [6])?
**A.** Dose-Dependent Effect

**Q.** And the Activity (U-251 [7])?
**A.** Dose-Dependent Effect

**Q.** What about the IC50 [2] of the same compound?
**A.** 4580 nM

**Q.** And the GI50 (SNB-75)?
**A.** 860 nM

**Q.** And the GI50 (SF-539)?
**A.** 310 nM

**Q.** What about the GI50 (NCI-H460) of the same compound?
**A.** 50 nM

**Q.** And the GI50 (SF-295)?
**A.** 320 nM

**Q.** And the GI50 (SNB-19)?
**A.** 440 nM

**Q.** And the IC50 (T98G)?
**A.** 460 nM

**Q.** What about the IC50 [8] of the same compound?
**A.** 2930 nM

**Q.** What about the Activity (GL26 [9]) of the same compound?
**A.** Dose-Dependent Effect

**Q.** What about the IC50 [10] of the same compound?
**A.** 890 nM

**Q.** What about the Activity (GL26 [11]) of the same compound?
**A.** Dose-Dependent Effect

**Q.** What about the IC50 [12] of the same compound?
**A.** 1450 nM

**Q.** And the GI50 (U-251 [13])?
**A.** 370 nM

**Q.** And the GI50 (A549)?
**A.** 140 nM

**Q.** And the GI50 (RPMI-8226)?
**A.** 330 nM

**Q.** And the IC50 (LN-229)?
**A.** 310 nM

**Q.** And the GI50 (HCT-116 [14])?
**A.** 80 nM

**Q.** What about the IC50 (U-251 [3]) of the same compound?
**A.** 260 nM

**Q.** And the GI50 (K562)?
**A.** 70 nM

**Q.** And the Activity (GL26 [15])?
**A.** Dose-Dependent Effect

**Q.** What about the IC50 [4] of the same compound?
**A.** 16 nM

**Q.** And the Activity (HCT-116 [16])?
**A.** Active

**Q.** What about the Activity (U-251 [17]) of the same compound?
**A.** Dose-Dependent Effect

**Q.** What about the GI50 (SF-268) of the same compound?
**A.** 1430 nM

**Q.** And the GI50 (NCI-H522)?
**A.** 70 nM

**Q.** And the IC50 (U-87 MG)?
**A.** 360 nM

**Q.** What about the Activity (U-251 [18]) of the same compound?
**A.** Dose-Dependent Effect

**Q.** What about the inhibition in vivo at 25 mg/kg [19] of the same compound?
**A.** 59.8%

**Q.** What about the GI50 (SW-620) of the same compound?
**A.** 240 nM

**Q.** For `C#CCN(C)CCCOc1cccc(N(C)C(=O)c2cc(C(C)C)c(O)cc2O)c1Cl`, which IC50 [2] is on record?
**A.** > 10000 nM

**Q.** For `C#CCN(C)CCCOc1cc(NC(=O)c2cc(C(C)C)c(O)cc2O)ccc1Cl`, which IC50 [2] is on record?
**A.** 2360 nM

**Q.** Which IC50 [2] does the source give for `C#CCN(C)CCCOc1cc(N(CCC)C(=O)c2cc(C(C)C)c(O)cc2O)ccc1Cl` here?
**A.** 860 nM

**Q.** For `C#CCN(C)CCCOc1cc(N(C)C(=O)c2cc(C(C)C)c(O)cc2O)ccc1Cl`, which IC50 [2] is on record?
**A.** > 10000 nM
